# Compound activity from PubChem BioAssay.
# T cruzi growth-1 – inhibitors of T. cruzi proliferation; T. cruzi beta-gal in NIH3T3, GalScreen luminescence, 90 h; inhibition, % at 8.34 µM; 77,000 compounds, 5.9% hits; AID 624255;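 active = mean inhibition above about 93%, with at least 55% of replicates each passing it, limit read from the data, passing the limit was not always enough; inconclusive = only one of those two conditions holds; inactive = neither condition holds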
# IDH1 mut inh – inhibitors of human IDH1 R132H; O75874; IDH1 R132H reductase, diaphorase/resazurin fluorescence, 60 min; inhibition, % at 10 µM; 70,000 compounds, 0.18% hits; AID 624101; in the data active = inhibition above about 34%; inconclusive = no clear call, values can overlap the other calls; inactive = below about 11%
# KDM4C inh – inhibitors of human demethylase GASC-1 KDM4C | inhibition, % at 12.5 µM | 96,000 compounds, 0.15% hits | GST-KDM4C 2-372, H3K9me3 peptide, LANCE TR-FRET | Q9H3R0;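 active = mean replicate inhibition above about 25%, with at least 55% of replicates also reaching it, limit read from the data, passing the limit was not always enough; inconclusive = only one of those two conditions met; inactive = neither condition met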
# Target sequence (Q9H3R0 2-372 limits assumed): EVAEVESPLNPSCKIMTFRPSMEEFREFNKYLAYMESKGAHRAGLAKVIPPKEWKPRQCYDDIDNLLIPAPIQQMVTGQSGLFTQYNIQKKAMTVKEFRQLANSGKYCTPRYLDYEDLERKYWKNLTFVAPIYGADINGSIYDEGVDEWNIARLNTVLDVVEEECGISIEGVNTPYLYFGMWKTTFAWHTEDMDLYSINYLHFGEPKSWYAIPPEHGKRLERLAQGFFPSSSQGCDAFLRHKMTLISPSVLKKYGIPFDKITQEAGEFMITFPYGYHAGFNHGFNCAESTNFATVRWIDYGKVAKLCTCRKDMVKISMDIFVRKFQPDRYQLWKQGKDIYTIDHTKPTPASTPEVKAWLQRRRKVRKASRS
#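 System: N-terminal GST-fused human GASC-1 (KDM4C) fragment, residues 2-372; amount: enzyme final amount 10 nM; incubation: reaction 30 min RT, detection step 1 h RT; medium: HEPES buffer, pH 7.5, plus ascorbate; technique: LANCE TR-FRET, Eu antibody, ULight-streptavidin, EDTA, ex 340 nm, em 618/671 nm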
# T cruzi growth-2 – blocks T. cruzi growth in NIH3T3 host cells. inhibition, % at 8.35 µM. T. cruzi beta-gal in NIH3T3, GalScreen luminescence, 90 h. shares compounds with T cruzi growth-1. 5,600 compounds, 72% hits. AID 651739;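 active = mean replicate inhibition above about 95% and at least 55% of replicates individually reaching it, limit read from the data; inconclusive = only one of the two criteria is met; inactive = neither criterion is met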
# T cruzi growth-3 – Trypanosoma cruzi proliferation inhibition; 5,600 compounds, 21% hits; inhibition, % at 2.09 µM; T. cruzi beta-gal in NIH3T3, GalScreen luminescence, 90 h; shares compounds with T cruzi growth-1;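 active = mean inhibition above about 95%, with at least 55% of replicates also reaching it, limit read from the data; inconclusive = meets just one of the two conditions; inactive = meets neither condition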
# NIH3T3 tox – NIH/3T3 (mouse) viability loss; shares compounds with T cruzi growth-1; AID 651742; cytotoxicity (signal decrease), % at 8.35 µM; NIH/3T3 viability, CellTiter-Glo ATP luminescence, 90 h; 5,600 compounds, 14% hits;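 active = mean signal decrease across replicates above about 35% based on untreated-well scatter, with enough replicates individually passing, limit read from the data; inconclusive = no rule stated though some were filed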
# NIH3T3 tox 2 – NIH/3T3 (mouse) viability loss; shares compounds with T cruzi growth-1; NIH/3T3 viability, CellTiter-Glo ATP luminescence, 90 h; inhibition, % at 24.9 µM; 5,600 compounds, 56% hits; AID 651744;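 active = mean loss of cell viability signal at or above a set limit, and enough replicates individually reaching it; inconclusive = meets only the mean limit or only the replicate share; inactive = meets neither condition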
# Numbers stand for hits; – = inactive; ? = inconclusive; · = no result shown. The full list was thinned out, with hits kept by preference.
SMILES,T cruzi growth-1,IDH1 mut inh,KDM4C inh,T cruzi growth-2,T cruzi growth-3,NIH3T3 tox,NIH3T3 tox 2
C/C=C/c1ccc([C@H]2[C@@H](C#N)N(c3nc(CC)cs3)[C@@H]2CO)cc1,?,·,–,101.2,–,–,–
C[C@@H]1CCCCO[C@H](CN(C)C(=O)Nc2ccccc2)[C@@H](C)CN([C@H](C)CO)C(=O)c2cc(NC(=O)Nc3ccc(C(F)(F)F)cc3)ccc2O1,·,·,–,·,·,·,·
Cc1ccc(S(=O)(=O)Nc2ccc3c(c2)C(=O)N([C@@H](C)CO)C[C@H](C)[C@@H](CN(C)S(=O)(=O)c2ccccc2)OCCCC[C@@H](C)O3)cc1,–,·,–,·,·,·,·
CN(C)C(=O)C[C@@H]1C[C@H]2c3cc(NS(=O)(=O)c4ccc(F)cc4)ccc3O[C@H]2[C@@H](CO)O1,?,–,–,–,–,–,–
Cc1noc(C)c1NC(=O)Nc1ccc2c(c1)CC(=O)N([C@H](C)CO)C[C@H](C)[C@H](CN(C)S(=O)(=O)c1c(C)noc1C)O2,–,·,–,·,·,·,·
C[C@H](CO)N1C[C@H](C)[C@H](CN(C)C(=O)Nc2ccccc2)Oc2ncc(/C=C/c3ccccc3)cc2C1=O,97,–,·,98,–,36,90
C[C@H]1CN([C@@H](C)CO)C(=O)c2cc(C#Cc3ccccc3F)cnc2O[C@@H]1CN(C)S(=O)(=O)c1ccccc1,128,–,–,110,–,60,47
C[C@H]1CN([C@@H](C)CO)C(=O)c2cc(/C=C/c3ccccc3)cnc2O[C@H]1CN(C)C(=O)Nc1ccccc1F,101,–,–,?,–,–,51
C[C@H](CO)N1C[C@H](C)[C@H](CN(C)Cc2ccc(C(=O)Nc3ccccc3N)cc2)Oc2c(NC(=O)c3nc4ccccc4s3)cccc2C1=O,?,–,–,102,105,–,64
COC1=CC(=O)O[C@@H](CCc2ccccc2)[C@H]1O,·,–,·,·,·,·,·
Cc1noc(C)c1NC(=O)Nc1ccc2c(c1)C(=O)N(C)[C@@H]1CC[C@@H](CC(=O)N[C@@H]3CCN(Cc4ccccc4)C3)O[C@@H]1CO2,–,·,–,·,·,·,·
COCC#Cc1ccc2c(c1)O[C@H](CN(C)S(=O)(=O)c1cccc(F)c1)[C@H](C)CN([C@@H](C)CO)S2(=O)=O,–,–,–,·,·,·,·
COc1ccc(C#Cc2ccc3c(c2)O[C@H](CN(C)C(=O)Nc2cccc(OC)c2)[C@@H](C)CN([C@H](C)CO)S3(=O)=O)cc1,–,·,–,·,·,·,·
COc1ccc([N+](=O)[O-])cc1NC(=O)CN(c1ccc(F)c(Cl)c1)S(C)(=O)=O,·,–,·,·,·,·,·
Cc1ccc(S(=O)(=O)N(C)C[C@H]2Oc3cc(-c4cccc(F)c4)ccc3S(=O)(=O)N([C@H](C)CO)C[C@@H]2C)cc1,126,–,–,105,–,36,–
Cn1cnc(S(=O)(=O)N2CC[C@@H]3[C@@H](CO)Nc4ccc(-c5ccccc5)cc4[C@@H]32)c1,104.4,·,–,96.3,–,–,–
COc1ccc(NC(=O)N(C)C[C@@H]2Oc3cc(-c4ccc(C)cc4)ccc3S(=O)(=O)N([C@H](C)CO)C[C@@H]2C)cc1,123,–,–,105,–,47,–
O=C(Nc1ccccc1F)N1CCCCN2[C@H](C1)[C@@H](c1ccc(C3=CCCC3)cc1)[C@@H]2CO,–,·,–,·,·,·,·
OC[C@@H]1[C@H](c2ccc(C#Cc3cccnc3)cc2)[C@H]2CN(Cc3ccccc3F)CCCCN12,114,·,–,102,113,50,104
C[C@H]1CN([C@@H](C)CO)C(=O)c2cc(C#Cc3ccccc3F)cnc2O[C@H]1CN(C)S(C)(=O)=O,–,–,–,·,·,·,·
C[C@H]1CN([C@@H](C)CO)C(=O)c2cc(C#Cc3ccccc3)cnc2O[C@H]1CN(C)S(=O)(=O)c1ccccc1F,–,–,·,·,·,·,·
N#C[C@H]1[C@H](c2ccc(C#Cc3ccccc3F)cc2)[C@H](CO)N1C(=O)c1cccnc1,–,·,–,·,·,·,·
OC[C@@H]1[C@@H](c2ccc(C#CC3(O)CCCC3)cc2)[C@@H]2CN(Cc3cccnc3)CCCCN12,–,·,–,·,·,·,·
CCCNC(=O)N1[C@@H](CO)[C@H](c2ccccc2)[C@@H]1CNC(=O)c1cccc(F)c1,101.9,·,–,–,–,–,–
Cn1c(=O)c2c(nc(NCc3cccnc3)n2Cc2cccc(Br)c2)n(C)c1=O,·,–,·,·,·,·,·
SMILES,T cruzi growth-1,IDH1 mut inh,KDM4C inh,T cruzi growth-2,T cruzi growth-3,NIH3T3 tox,NIH3T3 tox 2
CCCC(=O)N1CCC2(CC1)CN(Cc1ccc(Cl)cc1)[C@H](CO)c1[nH]c3cc(OC)ccc3c12,·,·,–,·,·,·,·
CS(=O)(=O)N(CC(=O)Nc1ccc(F)cc1)c1cccc2ccccc12,·,–,·,·,·,·,·
OC[C@@H]1[C@@H](c2ccc(Br)cc2)[C@H]2CN(Cc3cncnc3)CCCCN12,–,·,–,·,·,·,·
CCOC(=O)C1CCCCN1Cc1cccc([N+](=O)[O-])c1 (stereo not given),·,–,·,·,·,·,·
CCNC(=O)C[C@H]1CC[C@@H]2[C@H](COc3ccc(NC(=O)Nc4c(C)noc4C)cc3C(=O)N2C)O1,–,·,–,·,·,·,·
COCC#Cc1ccc([C@H]2[C@H](CO)N3CCCCN(Cc4cncnc4)C[C@@H]23)cc1,114.6,·,–,98.4,–,–,–
C[C@H](CO)N1C[C@H](C)[C@@H](CN(C)Cc2ccc(Oc3ccccc3)cc2)Oc2c(NC(=O)Nc3ccc(F)cc3)cccc2C1=O,125.9,–,–,–,–,–,–
C[C@H](NC(=O)C[C@@H]1C[C@H]2c3cc(NS(C)(=O)=O)ccc3O[C@H]2[C@H](CO)O1)c1ccccc1,·,–,–,·,·,·,·
CCOC(=O)c1c(C)c(C#N)c(/N=C/N(C)C)n1-c1ccc(Cl)cc1Cl,·,–,·,·,·,·,·
C[C@@H]1CN([C@@H](C)CO)C(=O)c2cccc(NC(=O)CCCCCC(=O)Nc3ccccc3N)c2O[C@H]1CN(C)S(=O)(=O)c1ccc(Cl)cc1,95,·,–,–,–,–,–
C[C@@H]1CCCCO[C@@H](CN(C)S(=O)(=O)c2ccc(F)cc2)[C@H](C)CN([C@H](C)CO)C(=O)c2cc(NS(=O)(=O)c3ccc(F)cc3)ccc2O1,–,–,–,·,·,·,·
COc1ccccc1CNC(=O)C[C@H]1C[C@H]2c3cc(NC(=O)Nc4ccc(C(F)(F)F)cc4)ccc3O[C@H]2[C@H](CO)O1,133.8,–,–,107.5,–,–,–
COc1ccccc1-c1ccc2c(c1)O[C@@H](CN(C)S(=O)(=O)c1ccc(C)cc1)[C@@H](C)CN([C@@H](C)CO)S2(=O)=O,127,–,–,105,105,53,44
C[C@H](CO)N1C[C@H](C)[C@@H](CN(C)S(=O)(=O)c2cn(C)cn2)Oc2c(NS(=O)(=O)c3ccc(Cl)cc3)cccc2C1=O,–,–,–,·,·,·,·
C[C@@H]1CN([C@@H](C)CO)C(=O)c2cc(NC(=O)CCC(F)(F)F)ccc2O[C@@H]1CN(C)CC1CC1,–,–,–,·,·,·,·
